Most compounds without a hit are left out; they make up all but 3.1% or so of the library.
rRNA inh HTS: inhibits bacterial ribosomal RNA function over humanized ribosomes | E. coli WT GFP vs humanized-ribosome RFP mutants, fluorescence, 24 h; hits give low values; DMSO median 0, no signal -100 | GFP signal change (wild-type ribosome), % (test concentration not listed) | 1.6% of 350,000 active | AID 720706;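 active = significant combined selectivity score with lowered wild-type GFP, culture density cut under 30%, mutant RFP and density less affected; inactive = any of these conditions unmet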
DENV2 CPE rescue: DENV2-induced cell death inhibition; DENV2-infected cells, cytopathic effect rescue, plate reader; CPE inhibition, % at 9.99 µM; 1.7% of 350,000 active; AID 651640; in the data active = CPE inhibition above about 20%, passing the limit was not always enough; inconclusive = no clear call, values can overlap the other calls; tested in BHK-21 cells;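 also: 0% = median of neutral control wells and 100% = median of positive control wells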
E-selectin induc: E-selectin induction on HUVECs | P16581 | HUVEC E-selectin immunofluorescence imaging; normalized: neutral wells 0, TNF-alpha wells 100 | activation, % at 7.58 µM | 0.37% of 260,000 active;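 active = mean E-selectin-positive cell signal at least 10% of the positive control, reached in at least 60% of replicates, without over 20% cell loss; inconclusive = no rule given, readout overlaps actives, possibly toxicity-flagged; inactive = the rest, including those meeting only one limit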
Target sequence (P16581 whole entry, looked up): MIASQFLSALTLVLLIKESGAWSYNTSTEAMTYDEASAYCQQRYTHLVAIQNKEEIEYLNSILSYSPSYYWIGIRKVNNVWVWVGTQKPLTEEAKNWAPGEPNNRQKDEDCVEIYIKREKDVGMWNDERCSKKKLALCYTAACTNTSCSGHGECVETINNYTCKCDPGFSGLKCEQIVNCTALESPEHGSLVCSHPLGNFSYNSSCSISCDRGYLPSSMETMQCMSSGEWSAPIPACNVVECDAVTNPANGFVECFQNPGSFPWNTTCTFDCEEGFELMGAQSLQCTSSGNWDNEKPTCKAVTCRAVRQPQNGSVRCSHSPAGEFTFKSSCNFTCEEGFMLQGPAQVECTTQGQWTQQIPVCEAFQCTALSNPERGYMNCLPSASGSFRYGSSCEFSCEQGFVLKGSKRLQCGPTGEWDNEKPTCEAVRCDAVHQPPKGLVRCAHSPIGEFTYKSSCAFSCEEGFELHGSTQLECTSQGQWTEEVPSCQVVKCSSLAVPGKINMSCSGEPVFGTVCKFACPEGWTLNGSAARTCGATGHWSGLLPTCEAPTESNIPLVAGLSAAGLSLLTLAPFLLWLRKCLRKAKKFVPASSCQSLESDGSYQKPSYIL
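System: HUVEC / Compound: single concentration / Signal: immunofluorescence imaging / Read-out: percent E-selectin-positive cells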
miR-122 sensor: miR-122 inhibition in Huh7 cells. Huh7 miR-122 Renilla luciferase sensor, 48 h; neutral wells = 0, positive control = 100. activation (reporter increase), % at 12.5 µM. 0.3% of 340,000 active. AID 602342;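 active = mean replicate activation score at least 90 and every replicate individually at or above 90; inconclusive = only one of the two criteria met; inactive = neither criterion met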;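 also: higher luciferase means less miR-122 activity so hits act as miR-122 inhibitors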
Cneo AK release: Cryptococcus neoformans lysis via adenylate kinase release; C. neoformans lysis, adenylate kinase release luminescence, 4 h; normalised: neutral wells 0, clomiphene wells 100; lysis activity, % at 15 µM; 0.2% of 360,000 active;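 active = mean lysis activity across replicates of at least 80%, whatever share of replicates individually reach that level; inactive = mean lysis activity below 80%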
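Material: C. neoformans cells | Amount: Yeast cell density of 5 × 10^6 cells/mL | Medium: Fresh YPD growth medium | Dosing: Single dose | Times: Static 4 h at 37 °C with compound, 1 h detection | Detection: AK luminescence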
Numbers without * were called inactive; ? = inconclusive; / = no result given; ! = a repeat was not active; [ ] = dose if it differs, or a comment.

SMILES	rRNA inh HTS	DENV2 CPE rescue	E-selectin induc	miR-122 sensor	Cneo AK release
CCCNC(=O)N1CC2(C1)CN(C(=O)Nc1ccc(F)cc1)[C@@H](CO)c1[nH]c3cc(OC)ccc3c12	-0.5	8.5	0.2	/	/
CO[C@@H]1CN(C)C(=O)c2cc(NS(=O)(=O)c3cccc(F)c3)ccc2OC[C@H](C)NC[C@H]1C	1.4	-0.8	0.0	/	-0.2
COc1ccc(CN(C)C[C@H]2OCCCC[C@H](C)Oc3ccc(NC(=O)CCC(F)(F)F)cc3C(=O)N([C@@H](C)CO)C[C@H]2C)cc1	-2.5	-2.8	0.2	5.5[16.7 µM]	-2.4
CC(C)c1ccc(/C=C/C(=O)CCC(=O)O)cc1	-7.8	-3.1	/	213.3*	/
CN1C(=O)c2cc(NC(=O)c3cccc(F)c3)ccc2OC[C@@H]2O[C@@H](CC(=O)NC3CCC3)CC[C@@H]21	1.2	-5.4	0.1	-33.3[16.7 µM]	2.2
C[C@H]1CN([C@@H](C)CO)C(=O)c2cc(C#CCN(C)C)cnc2O[C@H]1CN(C)Cc1cccc(C(=O)O)c1	0.7	8.0	/	-3.0[16.7 µM]	-1.9
CCC(=O)N(C)C[C@H]1Oc2ncc(-c3ccc(C)cc3)cc2C(=O)N([C@H](C)CO)C[C@@H]1C	0.9	10.3	-0.1	20.7[16.7 µM]	-1.1
COc1ccc2c3c([nH]c2c1)[C@H](CO)NCC31CN(C(=O)c2ccccc2)C1	2.0	/	/	/	/
CN(C)C(=O)[C@H]1[C@H](CO)[C@H]2Cn3c(ccc(-c4ccccc4F)c3=O)[C@@H]1N2C(=O)c1ccccc1	1.4	-1.7	-0.3	/	-4.4
COc1cc(S(=O)(=O)N2CCOCC2)ccc1NC(=O)CSc1n[nH]c(=O)[nH]c1=O	5.0	6.0	/	144.1*	/
C[C@@H]1CN([C@@H](C)CO)C(=O)c2cc(NC(=O)CCCCCC(=O)Nc3ccccc3N)ccc2O[C@@H]1CN(C)C(=O)Nc1ccccc1	1.4	1.8	-0.2	-7.3[16.7 µM]	-3.6
COc1ccc(OC)c(C2C3=C(COC3=O)Nc3cc4c(cc32)OCO4)c1 (stereo not drawn)	/	/	/	139.5*	-6.9
Cc1cnc(NC(=O)Cc2c[nH]c3ccccc23)s1	-22.4*	-8.4	/	3.2	4.3
C/C=C/c1ccc([C@H]2[C@H](CO)N3CCCCN(C(=O)Nc4ccc(OC)cc4)C[C@@H]23)cc1	-10.5	-7.5	-0.3	0.5[16.7 µM]	-0.6
O=S(=O)(Cc1ccccc1)N1CCCCN2[C@H](C1)[C@H](c1ccc(-c3ccc(F)cc3)cc1)[C@@H]2CO	-14.5	?	-0.5	-5.7[16.7 µM]	0.2
COc1ccc(Nc2c(CC(C)C)nc3nc(C)cc(C)n23)cc1	6.2	-8.4	0.0	/	/
OCCNC(=S)Nc1cc(Cl)cc(Cl)c1	-21.6*	1.1	/	/	/
C/C=C/c1ccc(C2[C@H]3CNC[C@@H]2N3Cc2nccs2)cc1 (stereo partly drawn)	4.6	39.1*!	0.0	/	/
Cc1ccc(S(=O)(=O)c2c(N)n(Cc3ccco3)c3nc4ccccc4nc23)cc1	3.2	/	/	121.4*	/
CCC(=O)N1CC2(C1)[C@H](c1ccc(-c3cccc(F)c3)cc1)[C@@H](CO)N2CC1CC1	-6.0	3.3	0.0	/	/
Cc1ccc(NC(=S)Nc2ccc(Cl)c(Cl)c2)c(OC(F)F)c1	-41.2*	-0.5	1.6	/	/
O=C1c2ccccc2-c2ccc(C(=O)N3CCCCC3)cc21	-24.6*	1.8	-0.9	/	/
Cc1ccc2nc(N/C(=N/S(=O)(=O)c3cccs3)c3ccccc3Cl)sc2c1	-32.3*	/	7.5	6.5	-1.3
O=C(CC(=O)c1cccs1)c1ccncc1	-22.3*	1.9	-0.4	0.0	-5.9
C[C@@H]1CN([C@@H](C)CO)C(=O)c2cc(NC(=O)CCCCCC(=O)Nc3ccccc3N)ccc2O[C@@H](C)CCCCO[C@@H]1CN(C)C(=O)Nc1ccc(C(F)(F)F)cc1	-1.0	0.9	0.1	-6.2[16.7 µM]	55.4
SMILES	rRNA inh HTS	DENV2 CPE rescue	E-selectin induc	miR-122 sensor	Cneo AK release
C[C@H](CO)N1C[C@H](C)[C@@H](CN(C)C(=O)Nc2ccccc2)Oc2c(NC(=O)c3ccncc3)cccc2C1=O	3.6	42.1*!	-0.4	7.0[16.7 µM]	1.6
CN(CC(=O)Nc1ccccc1Cl)C(=O)COC(=O)c1nc(Cl)c(Cl)c(Cl)c1Cl	-17.8*	4.3	/	0.6	2.2
C[C@H]1CN([C@@H](C)CO)S(=O)(=O)c2ccc(Br)cc2O[C@H]1CN(C)S(=O)(=O)c1ccccc1F	6.2	2.7	0.5	178.6*![16.7 µM]	103.7*!
CC(C)CCNC(=O)[C@H](Cc1ccccc1)N1Cc2ccccc2C1=O	1.9	-4.9	75.5*	0.8	7.7
O=C(COC(=O)c1ccccc1C(=O)c1ccc(Cl)cc1)NCCc1ccccc1	-29.2*	1.2	-0.2	-1.4	4.0
COCc1nnc(NC(=O)C2CC(=O)N(c3ccc(C)c(Cl)c3)C2)s1 (stereo not drawn)	1.3	-1.0	/	/	/
c1ccc(OCCSc2nnc3sc4ccccc4n23)cc1	-41.0*	3.3	/	0.6	-2.8
CC[C@@H]1CC=CC[C@H](C)Oc2ccccc2C(=O)N(C)[C@@H](C(C)C)C(=O)N1 (mixture of isomers)	-8.1	/	/	/	/
COc1ccc2[nH]c3c(NCCC4=CCCCC4)ncnc3c2c1	-54.1*	-3.3	-2.4	/	/
C[C@H]1CN([C@@H](C)CO)C(=O)c2cc(C#CC3CCCCC3)cnc2O[C@H]1CN(C)S(=O)(=O)c1ccc(F)cc1	-0.9	71.6*!	1.5	-8.0[16.7 µM]	-1.4
Cc1ccc(C)c(OCCCCN2CCCCC2)c1	1.8	55.2*	/	4.1	-1.1
C[C@H](CO)N1C[C@H](C)[C@H](CN(C)S(=O)(=O)c2ccc(F)cc2)Oc2c(NC(=O)Nc3cccc4ccccc34)cccc2C1=O	/	-4.7	/	4.6[16.7 µM]	/
COc1ccc2c3c(n(C)c2c1)[C@@H](CO)N(Cc1ccccc1OC)CC31CCN(C)CC1	2.3	4.5	-0.4	/	/
Cc1cc(C(=O)N[C@@H](c2ccccc2)[C@]2(C)C[C@H]2[C@@H](C)C(=O)Nc2ccc3ccccc3c2)no1	-1.7	76.6*	0.0	1.5	-3.4

Assay outcomes as filed in PubChem BioAssay.
